Diaphorase inh: counter-screen for diaphorase-based assays: diaphorase inhibitors and chemical oxidizers | inhibition, % at 20 µM | 0.69% of 190,000 active | diaphorase resazurin-to-resorufin fluorescence, NADH, 16 min; bacterial (C. kluyveri) enzyme, not human;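 active = primary screen inhibition at 20 µM above a set limit, cut at about 50% in these data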;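 note: plate controls were DMSO with full reaction for no effect and wells lacking NADH for full effect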
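System: Bacterial diaphorase enzyme (C. kluyveri) | Incubation: 16-min room-temperature incubation before reading | Benchmarks: No-NADH positive control and DMSO neutral control | Measured by: Resorufin fluorescence 544/590 nm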
Lmaj promast: Leishmania major promastigote growth inhibition; 9% of 200,000 active; AID 1063; Leishmania major promastigotes, resazurin fluorescence viability; inhibition, % at 10 µM;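 note: promastigotes grown with compound for 44 hours at 28 °C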
G6PDH CS: L. mesenteroides G6PDH inhibition counter-screen. Purified L. mesenteroides G6PDH, diaphorase/resazurin coupled fluorescence, 45 min. inhibition, % at 5 µM. 0.12% of 200,000 active. AID 1020
WT yeast gro inh: growth inhibition of WT yeast, mitochondrial fusion screen | mitochondrial fusion phenotypic screen, WT strain | inhibition, % at 10 µM | 2.1% of 190,000 active | AID 1362; in the data active = inhibition above about 58%; tested in S. cerevisiae
Diaphorase act: counter-screen for diaphorase-based assays: diaphorase activators and chemical reducers. activation factor at 20 µM. Diaphorase/resazurin coupled assay, resorufin fluorescence, 16 min; active compounds read high; 1 = vehicle wells, 0 = NADH-free wells. 0.005% of 190,000 active;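 active = diaphorase activity raised at least twofold by the compound at 20 µM; inactive = activation factor below 2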
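Material: Clostridium kluyveri diaphorase, purified enzyme; Quantity: enzyme 0.07 U/mL final; Medium: HEPES pH 7.4 buffer with MgCl2 and Tween 20; Dosing: single compound dose of 20 µM, 1% DMSO final; Schedule: 16 min reaction at room temperature; Measured by: red resorufin fluorescence at 544/590 nm excitation/emission.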
* = called active by the depositor; · = not tested or not shown. Compounds with a hit are over-represented: about 11% of the library has one in this group of screens. Cut-off read from the data, not from the text of the source, unless noted: active = inhibition above about 50%; inactive = the rest.

SMILES	Diaphorase inh	Lmaj promast	G6PDH CS	WT yeast gro inh	Diaphorase act
Cc1nc(-c2ccc(NC(=O)c3ccccc3C)cc2)cs1	10	50*	18	21	0.9
CCC(C)[C@H](NC(=O)NC1CCN(Cc2ccccc2)CC1)C(=O)OC (stereo partly drawn)	11	70*	2	0	0.9
O=C(O)CSc1nnc(Cc2ccccc2)n1-c1ccccc1	7	-7	-2	7	0.9
Cc1cc(N2CCN(C3CCCCC3)CC2)nc2cccc(O)c12	18	85*	19	13	0.8
CC(C)CCN1CCN(Cc2nc(-c3ccc(F)cc3)cs2)CC1CCO (stereo not drawn)	-8	82*	8	2	1.1
OCCNCc1ccc(-c2ccccc2)cc1	5	63*	-7	-7	1
CC(C)Cn1c(/C=C/c2ccccc2)nc2ccccc21	13	46	-14	55	0.9
O=C(CCC1CCCC1)NCCCN1CCOCC1	16	67*	2	-3	0.8
Cc1ccc(S(=O)(=O)NC(=O)NCc2ccccn2)cc1	9	-6	2	21	0.9
COc1cc(/C=C2\SC(=O)N(c3ccc(Cl)cc3)C2=O)cc([N+](=O)[O-])c1O	82*	-3	5	47	0.2
O=C(CCc1nc2ccccc2c(=O)[nH]1)N1CCN(c2ccc(F)cc2)CC1	8	28	-3	1	0.9
CC(/C=C/c1ccccc1)=N\NC(=S)NC(C)C	0	-7	1	71*	1
Cc1nc2nc(-c3ccco3)[nH]n2c(=O)c1C	8	-1	4	-18	0.9
CCOC(=O)c1c(NC(=O)CSc2nnc(-c3c[nH]c4ccccc34)n2C)sc2c1CCCC2	21	51*	12	15	0.8
c1ccc(-c2nc(N3CCOCC3)c3ccccc3n2)nc1	-10	99*	10	10	1.1
Cc1ccc2nc(-c3ccccc3)c(CN3CCSCC3)n2c1	6	63*	10	-2	0.9
CC(C)C(NC(=O)c1ccc(C(C)(C)C)cc1)C(=O)OCC(=O)NC(=O)Cc1ccccc1 (stereo not drawn)	24	50*	6	17	0.8
CN(CC(=O)Nc1ccc(S(=O)(=O)N2CCCC2)cc1)Cc1cccc(Cl)c1Cl	10	99*	7	57	0.9
O=C(/C=C/c1ccc(O)cc1)c1ccc(NC2=C(N3CCCCC3)C(=O)c3ccccc3C2=O)cc1	36	99*	52*	9	0.6
Cc1cc(C)nc(N(C#N)S(=O)(=O)c2ccccc2)n1	16	-3	5	-3	0.8
Oc1cccc(/C=N/N(Cc2ccccc2)c2ccccc2)c1	16	8	-1	90*	0.8
COc1ccc(C2CCCN2C(=O)c2cccs2)cc1 (stereo not drawn)	6	-8	2	-10	0.9
CCN1CCN(CC(=O)n2c3c(c4ccccc42)CC(C)CC3)CC1 (stereo not drawn)	11	100*	-38	8	0.9
O=C(C1CCCN(Cc2ccccc2)C1)N1CCCCC1 (stereo not drawn)	19	-5	12	-20	0.8
N#C/C(=N\Nc1ccc(F)cc1)C(=N)N1CCCCCC1	10	49	2	3	0.9
SMILES	Diaphorase inh	Lmaj promast	G6PDH CS	WT yeast gro inh	Diaphorase act
CN(C)Cc1c(-c2ccc(Cl)cc2)nc2ccc(Cl)cn12	-5	68*	2	16	1
CC1CCCC(NC(=O)COC(=O)CSc2ccc3ccccc3c2)C1C (stereo not drawn)	29	55*	-8	7	0.7
COc1ccc(CCC(=O)NNC(=S)Nc2cccc(C(C)=O)c2)cc1	3	-2	-5	1	1
O=C1c2cccc3cccc(c23)C(=O)N1CCN1CCN(CC(O)COCc2ccc(Cl)cc2)CC1 (stereo not drawn)	8	40	10	56	0.9
Cc1cc(Br)c(S(=O)(=O)NCCN2CCOCC2)cc1C	8	1	1	-3	0.9
Cc1cc(C=O)c(C)n1-c1ccc(N2CCCC2)c([N+](=O)[O-])c1	8	9	6	-4	0.9
Cc1cc(C)n(-c2nc(C)nc3c2cnn3-c2ccccc2)n1	17	-2	-5	65*	0.8
COC(=O)C(NC(=O)c1ccc(C)cc1)(Nc1cccc(C)n1)C(F)(F)F (stereo not drawn)	18	9	7	-18	0.8
CCn1cc(CNC(=O)c2cc(COc3ccc(F)cc3F)on2)cn1	20	-6	2	-11	0.8
CSc1cccc(NC(=O)CN(C)S(=O)(=O)c2ccc(C)cc2)c1	3	17	11	34	1
CCOC(=O)C(C(=O)NCc1cccc(OC)c1)c1ncc(C(F)(F)F)cc1Cl (stereo not drawn)	20	2	3	-5	0.8
CCn1c(SCC(=O)N2c3ccccc3CCc3ccccc32)nc2c1c(=O)n(C)c(=O)n2C	·	60*	·	·	·
Clc1ccc2c(N/N=C/c3cccc(Br)c3)ccnc2c1	-5	100*	-9	99*	1
CCCCc1ccc(NC(=O)COc2ccc(C(=O)Nc3ccccc3OC)cc2)cc1	10	72*	-14	9	0.9
CC(C)[C@H](NC(=O)c1ccccc1)C(=O)OCC(=O)NCCC1=CCCCC1	9	59*	10	-2	0.9
C/C(=N\Nc1cccc(C(F)(F)F)c1)c1ccc(O)cc1	23	13	-3	17	0.8
Cc1ccc(N2C(=O)N(CC(=O)N3CCCc4ccccc43)C(=O)C2C)cc1 (stereo not drawn)	-3	-3	-3	35	1
CCOc1ccc(/C=N/n2c(SC)nnc2-c2ccccc2)cc1OCC	8	6	5	2	0.9
C=CCCC(=O)Nc1nc(C)c(-c2csc(Nc3cc(OC)ccc3OC)n2)s1	26	19	13	25	0.7
CCCN1C(=O)C(Cc2nc3ccccc3c(=O)n2-c2ccccc2)c2ccccc21 (stereo not drawn)	13	89*	-7	19	0.9
O=[N+]([O-])c1nn(-c2ccc3c(c2)OCCO3)n(O)c1=NCCCO	6	72*	7	-17	0.9
Cc1ccc2c(c1)cc(CN(Cc1ccc3c(c1)OCO3)C(=O)c1ccccc1)c1nnnn12	4	59*	7	8	1
CCCc1nnc(NC(=O)C(CC)OC(=O)c2cc(C)nc3ccccc23)s1 (stereo not drawn)	15	-6	-2	23	0.8
O=C(CC1C(=O)NCCN1Cc1c(F)cccc1Cl)NCc1ccccc1 (stereo not drawn)	·	-5	10	-7	·
COc1ccc2c(c1)C(C)=CC(C)(C)N2C(=O)CSc1nnc(-c2ccc(C)cc2)o1	22	11	-28	39	0.8
CC(NC(=O)Nc1nnc(C(F)(F)F)s1)(C(F)(F)F)C(F)(F)F	9	43	1	70*	0.9

Screening data from PubChem.
